Data published in ChEMBL document CHEMBL1130100, “Stabilized analogs of thymopentin. 3. Evaluation of ketomethylene pseudopeptides for antiarthritic properties” (1997).
“And” between values parts separate entries of the source, which are not always exact repeats. Identical values can stand only once.

Columns and labels:
Type in all cases: functional
Mus musculus [1] = test: (§1) Extent of paw swelling after treatment with thymopentin-5 (TP-5) compound in the Mouse Type II collagen arthritis at a dosage of 1.0 mg/kg on day 44
Method in brief: (§2)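 DBA/1 Lac mice immunized with bovine type II collagen (100 μg) in Freund's complete adjuvant at four to six back sites, then boosted ip (100 μg) on day 21. Dosing was iv in sterile saline every second day from day 19 through day 40, 12 mice per dose. Each hind paw was measured by caliper. Result given as % of untreated swelling after subtracting age-matched normal paw.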

Mus musculus [2] = test: On set and incidence of arthritis in the Mouse Type II collagen model at 0.5 dose mg/kg on day 40, expressed as ratio of number treated to that of control
Method in brief: (§3)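 DBA/1 Lac mice sensitized with bovine type II collagen (100 μg) in Freund's complete adjuvant, ip boost (100 μg) on day 21. Freshly dissolved compound in sterile saline was given iv every second day, day 19 through day 40, groups of 12. A mouse was scored arthritic if erythema or edema was present on any digit, paw or appendage. Incidence reported as number positive of 12.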

Mus musculus [3] = test: On set and incidence of arthritis in the Mouse Type II collagen model at 0.5 dose mg/kg on day 44, expressed as ratio of number treated to that of control; method in brief: as §3
Mus musculus [4] = test: On set and incidence of arthritis in the Mouse Type II collagen model following 0.5 mg/kg on day 30.; method in brief: as §3
Mus musculus [5] = test: On set and incidence of arthritis in the Mouse Type II collagen model at 0.5 dose mg/kg on day 37, expressed as ratio of number treated to that of control; method in brief: as §3
Mus musculus [6] = test: as §1; method in brief: as §2; remark: listed apart in the source
Rattus norvegicus [7] = test: extent of paw swelling following treatment with the compound in the rat adjuvant arthritis model observed on day 19 at 0.050 mg/kg dose; settings: dose 0.05 mg/kg
Method in brief: (§4)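 Rat adjuvant arthritis with iv dosing every second day, starting 2 days before the adjuvant/antigen challenge. Initial doses ranged 0.05 to 0.50 mg/kg, eight rats per dose. Each hind paw was measured by caliper. Swelling minus age-matched normal paw, expressed as % of untreated animals.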

Rattus norvegicus [8] = test: extent of paw swelling following treatment with the compound in the rat adjuvant arthritis model observed on day 12 at 0.050 mg/kg dose; settings: dose 0.05 mg/kg; method in brief: as §4
Mus musculus [9] = test: 60 Extent of paw swelling after treatment with thymopentin-5 (TP-5) compound in the Mouse Type II collagen arthritis at a dosage of 1.0 mg/kg on day 30; method in brief: as §2
Rattus norvegicus [10] = test: extent of paw swelling following treatment with the compound in the rat adjuvant arthritis model observed on day 16 at 0.050 mg/kg dose; settings: dose 0.05 mg/kg; method in brief: as §4
Mus musculus [11] = test: Extent of paw swelling after treatment with thymopentin-5 (TP-5) compound in the Mouse Type II collagen arthritis at 1 mg/kg on day 30.; settings: 1 mg/kg; method in brief: as §2
Rattus norvegicus [12] = test: extent of paw swelling following treatment with the compound in the rat adjuvant arthritis model observed on day 19 at 0.50 mg/kg dose; settings: dose 0.5 mg/kg; method in brief: as §4
Rattus norvegicus [13] = test: extent of paw swelling following treatment with the compound in the rat adjuvant arthritis model observed on day 12 at 0.50 mg/kg dose; settings: dose 0.5 mg/kg; method in brief: as §4
Mus musculus [14] = test: Extent of paw swelling after treatment with thymopentin-5 (TP-5) compound in the Mouse Type II collagen arthritis at a dosage of 0.03 mg/kg on day 30; method in brief: as §2
Rattus norvegicus [15] = test: extent of paw swelling following treatment with the compound in the rat adjuvant arthritis model observed on day 16 at 0.50 mg/kg dose; settings: dose 0.5 mg/kg; method in brief: as §4

Structure (SMILES)	Paw swelling (Mus musculus [1]) [%]	No. of mice (Mus musculus [2])	No. of mice (Mus musculus [3])	No. of mice (Mus musculus [4]; 0.5 mg/kg)	No. of mice (Mus musculus [5])	Paw swelling (Mus musculus [6])	Paw swelling (Rattus norvegicus [7]) [%]	Paw swelling (Rattus norvegicus [8]) [%]	Paw swelling (Mus musculus [9]) [%]	Paw swelling (Rattus norvegicus [10]) [%]	Paw swelling (Mus musculus [11])	Paw swelling (Rattus norvegicus [12]) [%]	Paw swelling (Rattus norvegicus [13]) [%]	Paw swelling (Mus musculus [14])	Paw swelling (Rattus norvegicus [15]) [%]	No. of mice (Mus musculus [4])
CCCCC(CC(=O)[C@@H](N)CCCN=C(N)N)C(=O)N[C@@H](CC(=O)O)C(=O)NC(C(=O)C[C@H](C(=O)O)C(C)C)C(C)C (stereo in doubt; 1h-A)	63	10	10	7	10	95% and 75% and 63%										
CCCC[C@@H](C(=O)N[C@@H](CC(=O)O)C(=O)N[C@H](C(=O)C[C@H](C(=O)O)C(C)C)C(C)C)N(C)C(=O)[C@@H](N)CCCN=C(N)N (stereo in doubt; 1m-A)		7	7	3	6		45	0	60	80	73% and 58%					
CC(C)[C@H](CC(=O)[C@H](CC(=O)O)NC(=O)[C@H](CCCCN)NC(=O)[C@@H](N)CCCN=C(N)N)C(=O)N[C@@H](Cc1ccccc1)C(=O)O (stereo in doubt; 3a-A)			9		8							39	0	30% and 70% and 73%	100	5
